Data taken from ChEMBL document CHEMBL1649091, “Flavonoids with an oligopolysulfated moiety: a new class of anticoagulant agents” (J Med Chem, 2011).
Calls of active or inactive are those of the source. The calls are words filed in the database; no cut-off is given here.

Assays:
[1] = target: Coagulation factor X (Homo sapiens) (UniProt P00742); assay: Inhibition of human factor 10a assessed as 25 x 10^-6M chromogenic TH substrate hydrolysis at 1 x 10^-3M
In short: (§1)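 Direct FXa test, with buffer in place of ATIII: compound in water in 50 mM Tris/HCl pH 8.3, 227 mM NaCl, 0.1% BSA, 10 min at 37 °C. Human FXa (0.5 U/mL final) added for 10 min, then CBS 31.39 (25 or 125 × 10^-6 M). Read at 405 nm every 12 s for 20 min. Percent inhibition from initial slope against water control, Michaelis-Menten fit.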

[2] = target: Coagulation factor X (Homo sapiens) (UniProt P00742); assay: Inhibition of human factor 10a assessed as 125 x 10^-6M chromogenic TH substrate hydrolysis at 0.5 x 10^-3M; in short: as §1
[3] = target: T1, Coagulation factor X/antithrombin III (Homo sapiens) (UniProt P01008+P00742); assay: Inhibition of human antithrombin 3/factor 10a assessed as 25 x 10^-6M CBS31.39 substrate hydrolysis at 1 x 10^-3M; assay type: protein-complex assay
[4] = target: T1, Coagulation factor X/antithrombin III (Homo sapiens); assay: Inhibition of human antithrombin 3/factor 10a assessed as 125 x 10^-6M CBS31.39 substrate hydrolysis at 2 x 10^-3M; assay type: protein-complex assay
[5] = target: T1, Coagulation factor X/antithrombin III (Homo sapiens); assay: Inhibition of human antithrombin 3/factor 10a assessed as 25 x 10^-6M CBS31.39 substrate hydrolysis at 0.5 x 10^-3M; assay type: protein-complex assay
[6] = test system: Mus musculus; assay: Hepatotoxicity in mouse liver assessed as change in plasma GOT/GPT level at 150 umol/kg, ip; assay type: toxicity, organism-based; conditions: in vivo
In short: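 Male CD1 mice (30-35 g), compound in saline ip at 150 µmol/kg. Portal vein citrated blood taken at 30, 60 and 120 min. GOT and GPT (U/L) measured in platelet-poor plasma on an automated chemistry analyzer. Four independent experiments, mean ± SEM.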

[7] = target: T1, Coagulation factor X/antithrombin III (Homo sapiens); assay: Inhibition of human antithrombin 3/factor 10a assessed as 125 x 10^-6M CBS31.39 substrate hydrolysis at 1 x 10^-3M; assay type: protein-complex assay
[8] = target: Coagulation factor X (Homo sapiens) (UniProt P00742); assay: Inhibition of human factor 10a assessed as 125 x 10^-6M chromogenic TH substrate hydrolysis at 1 x 10^-3M; in short: as §1
[9] = test system: Blood; assay: Anticoagulant activity in human whole blood assessed as clotting formation time at 1.25 x 10^-4M by thromboelastography in presence of extrinsic activators; assay type: functional
In short: (§2)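 Citrated whole blood from healthy donors (1:9 citrate), run within 5 h on a ROTEM analyzer. Compound in saline diluted 1:16 into blood to the final concentration stated; saline control. Intrinsic (InTEM) or extrinsic (ExTEM) activator added. Clot monitored at 37 °C in an oscillating cup-and-pin system for up to 60 min, giving R, K, angle and MA.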

[10] = Antiplatelet activity against collagen ADP-induced human platelet aggregation assessed as closure time at 1.25 x 10^-4M; assay type: functional
In short: (§3)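 Compound solution added to citrated human whole blood (125 µL into 1875 µL) to the final concentration stated, then run on a PFA-100 in collagen/ADP and collagen/epinephrine cartridges. Closure time is the time until platelets occlude the membrane aperture, in seconds. Mean ± SEM of three independent experiments.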

[11] = test system: Blood; assay: Anticoagulant activity in human whole blood assessed as alpha angle at 1.25 x 10^-4M by thromboelastography in presence of intrinsic activators; assay type: functional; in short: as §2
[12] = target: Coagulation factor X (Homo sapiens) (UniProt P00742); assay: Inhibition of human factor 10a assessed as 25 x 10^-6M chromogenic TH substrate hydrolysis at 0.5 x 10^-3M; in short: as §1
[13] = test system: Blood; assay: Anticoagulant activity in human whole blood assessed as clotting formation time at 1.25 x 10^-4M by thromboelastography in presence of intrinsic activators; assay type: functional; in short: as §2
[14] = test system: Blood; assay: Anticoagulant activity in human whole blood assessed as clotting time at 1.25 x 10^-4M by thromboelastography in presence of intrinsic activators; assay type: functional; in short: as §2
[15] = Anticoagulant activity in human plasma assessed as concentration required to double activated partial prothrombin time; assay type: functional
In short: (§4)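 Citrated pooled normal human plasma mixed 1:1 with compound in water (final 5 × 10-3 to 0.05 × 10^-3 M) and held 2 min at 37 °C. APTT: reagent added, 6 min at 37 °C, then 25 mmol/L CaCl2. PT: prewarmed PT reagent. TT: prewarmed thrombin (100 U/mL). Clotting read on a coagulometer, duplicate, three days (n = 6). Doubling concentration taken from linear regression of each concentration-response curve.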

[16] = target: Coagulation factor X (Homo sapiens) (UniProt P00742); assay: Inhibition of human factor 10a assessed as 125 x 10^-6M chromogenic TH substrate hydrolysis at 2 x 10^-3M; in short: as §1
[17] = Anticoagulant activity in human plasma assessed as concentration required to double prothrombin time; assay type: functional; in short: as §4
[18] = test system: Mus musculus; assay: Anticoagulant activity in mouse assessed as increase in activated partial prothrombin time at 150 umol/kg, ip relative to control; assay type: functional
In short: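 Adult male CD1 mice (30-35 g) given compound in saline ip at 150 µmol/kg, fasted on the day. Citrated portal vein blood taken at 30, 60 and 120 min. APTT measured in platelet-poor plasma. Expressed as ratio to saline-treated mice, mean ± SEM of three experiments.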

[19] = Anticoagulant activity in human plasma assessed as concentration required to double thrombin time; assay type: functional; in short: as §4
[20] = target: Prothrombin (Homo sapiens) (UniProt P00734); assay: Inhibition of human thrombin
In short: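 Direct thrombin assay without ATIII: compound in water in 50 mM Tris/HCl pH 8.3, 227 mM NaCl, 0.1% BSA, 10 min at 37 °C. Human thrombin (0.06 U/mL final) added for 10 min, then Chromozym TH (178 × 10^-6 M). Read at 405 nm every 12 s for 20 min. Percent inhibition from initial slope against water control. Duplicates on ≥3 days.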

[21] = target: T1, Coagulation factor X/antithrombin III (Homo sapiens); assay: Inhibition of human antithrombin 3/factor 10a assessed as 125 x 10^-6M CBS31.39 substrate hydrolysis at 0.5 x 10^-3M; assay type: protein-complex assay
[22] = target: Coagulation factor X (Homo sapiens) (UniProt P00742); assay: Inhibition of human factor 10a assessed as 25 x 10^-6M chromogenic TH substrate hydrolysis at 2 x 10^-3M; in short: as §1
[23] = target: T1, Coagulation factor X/antithrombin III (Homo sapiens); assay: Inhibition of human antithrombin 3/factor 10a assessed as 25 x 10^-6M CBS31.39 substrate hydrolysis at 2 x 10^-3M; assay type: protein-complex assay
[24] = Stability of the compound in human plasma assessed as compound remaining after 3 hrs; assay type: ADME, cell-free; conditions: read-out: Activity
In short: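 Compound at 25 µM final in human plasma diluted 1:1 with PBS pH 7.4, shaken at 37 °C for 180 min. Time-zero and 180-min samples quenched with TBA buffer and cold acetonitrile, then centrifuged. Supernatant dried, redissolved and analysed by HPLC. Three independent samples per time point.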

[25] = test system: Blood; assay: Anticoagulant activity in human whole blood assessed as clotting time at 1.25 x 10^-4M by thromboelastography in presence of extrinsic activators; assay type: functional; in short: as §2
[26] = Antiplatelet activity against collagen EPI-induced human platelet aggregation assessed as closure time at 1.25 x 10^-4M; assay type: functional; in short: as §3
[27] = test system: Blood; assay: Anticoagulant activity in human whole blood assessed as maximum amplitude at 1.25 x 10^-4M by thromboelastography in presence of intrinsic activators; assay type: functional; in short: as §2
[28] = test system: Blood; assay: Anticoagulant activity in human whole blood assessed as alpha angle at 1.25 x 10^-4M by thromboelastography in presence of extrinsic activators; assay type: functional; in short: as §2
[29] = test system: Blood; assay: Anticoagulant activity in human whole blood assessed as maximum amplitude at 1.25 x 10^-4M by thromboelastography in presence of extrinsic activators; assay type: functional; in short: as §2

Coagulation factor X (Homo sapiens), sequence (P00742 41-179 limits assumed): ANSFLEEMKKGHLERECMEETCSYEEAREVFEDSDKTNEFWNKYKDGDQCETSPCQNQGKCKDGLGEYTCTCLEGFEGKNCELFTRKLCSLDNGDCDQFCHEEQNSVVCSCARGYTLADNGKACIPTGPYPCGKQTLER
Coagulation factor X (Homo sapiens), sequence (P00742 235-488 limits assumed): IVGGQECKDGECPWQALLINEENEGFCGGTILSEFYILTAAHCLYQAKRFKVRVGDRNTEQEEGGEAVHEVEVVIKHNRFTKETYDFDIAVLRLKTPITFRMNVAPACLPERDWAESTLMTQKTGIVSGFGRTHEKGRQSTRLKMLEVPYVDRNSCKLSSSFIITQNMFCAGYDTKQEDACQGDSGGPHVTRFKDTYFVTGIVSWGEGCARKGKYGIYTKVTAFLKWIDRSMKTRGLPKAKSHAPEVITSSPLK

inhibition [1]: 30.9%
inhibition [2]: 22.4%
inhibition [3]: 30.5%
inhibition [4]: 33.1%
inhibition [5]: 29.3%
inhibition [7]: 20.7%
inhibition [8]: 32%
inhibition [12]: inactive
inhibition [16]: 42.7%
inhibition [20]: inactive
inhibition [21]: inactive
inhibition [22]: 40%
inhibition [23]: 31.4%
remaining at 3 h [24]: 95%
SMILES: C[C@H]1O[C@@H](OC[C@@H]2O[C@H](Oc3c(-c4ccc(OS(=O)(=O)O)c(OS(=O)(=O)O)c4)oc4cc(OS(=O)(=O)O)cc(OS(=O)(=O)O)c4c3=O)[C@@H](OS(=O)(=O)O)[C@H](OS(=O)(=O)O)[C@H]2OS(=O)(=O)O)[C@@H](OS(=O)(=O)O)[C@@H](OS(=O)(=O)O)[C@@H]1OS(=O)(=O)O
Activity [6]: Non-toxic
Time [9]: 257 s
Time [10]: 189 s
Activity [11]: 61 degree
Time [13]: 176 s
Time [14]: 261 s
2aPTT [15]: 66 µM
2PT [17]: 649 µM
fold change (FC) [18]: 1.5
Activity [19]: 877 µM
Time [25]: 120 s
Time [26]: 244 s
Activity [27]: 48 mm
Activity [28]: 51 degree
Activity [29]: 46 mm
